According to the EternaBench riboswitch data:

Test system: MS2 coat protein
Test: apparent Kd, MS2 coat protein; higher = weaker binding; RNA-MaP array; FMN 200 µM where present
Method in brief: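 Stalled E. coli RNA polymerase produced the designs on Illumina sequencing-chip clusters. SNAP-549-labelled MS2 coat protein was added from 0.7 or 1.5 nM, doubling to 3 µM, without and then with constant ligand, in 100 mM Tris-HCl pH 7.5, 80 mM KCl, 4 mM MgCl2, BSA, DTT, yeast tRNA and Tween-20. The apparent Kd is the median of filtered per-cluster fits of green signal normalised to red-channel RNA signal and control-cluster median Fmax.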

[1] = designed as: OFF switch for flavin mononucleotide, no ligand
[2] = ligand present: flavin mononucleotide, designed as: OFF switch for flavin mononucleotide
[3] = designed as: ON switch for flavin mononucleotide, no ligand
[4] = ligand present: flavin mononucleotide, designed as: ON switch for flavin mononucleotide

Sequence | apparent Kd [1] | apparent Kd [2] | apparent Kd [3] | apparent Kd [4]
CCGAAUAAGCAGGAUAUCGAAUCGGAAACGAUUCGAGAAGGGUUAACAUGAGGAUCACCCAUGUUCCUUAACGG | 20.3 nM | 22.2 nM |  | 
UGUCGGAGCAGAGGAUAUUACAUGAGGAUCACCCAUGUAUGAACCAAUCGCUGGAAACAGCAAUGUAAGAAGGCUGCUCCGACA | 10.3 nM | 73.7 nM |  | 
GGAUCGAAUGUGAGGAUAUGCUGGUCCUUGGAUCAGCAGAAGGCACAUGAGGAUCACCCAUGUCCUCUCGGUCC | 248 nM | 458 nM |  | 
CUAAAGCAUGUAGGAUAUGCGUGGCGAAGCUAUGCAGAAGGACAUGAGGAUCACCCAUGUCUUUCCGUCUGCGUACAGACGGAA | 19.1 nM | 52.4 nM |  | 
UUACCUUAUGAGAAGGCGGUCAUGAAACAUGAUCGAGGAUAUCAUGUAAACAUGAGGAUCACCCAUGUAUGGGUAUUAUGGUAG |  |  | 303 nM | 52 nM
GUUGUAUGAGGAUAUACAUGAGGAUCACCCAUGUGUGUUGUGAACGAUGUACGUUUAUGUAGAAGGCGUGCGGC | 17.8 nM | 21.5 nM |  | 
CGGCAUCAUGUAGGAUAUGCGUGGCGAAGCUAUGCAGAAGGACAUGAGGAUCACCCAUGUCUUAGCUAGCGUACUAGCUUGCCG | 6.24 nM | 16.6 nM |  | 
UUCGUGCAGCUUUGCUGUACGAGUACAUGAGGAUCACCCAUGUAGGAUAUGGUACGCUUUGCGUGCUAGAAGGAUAUGUGUAGC | 33 nM | 37 nM |  | 
AUCGUGAGAGGAUAUACAUGAGGAUCACCCAUGUUUCGAACACCAUGCGGUCAUUUGCGUAGAAGGCUCGUGCG | 29.1 nM | 87.1 nM |  | 
CGAACUAAGUAGAAGGCAGUCUUAAAAUAGGACUGAGGAUAUACAUGAGGAUCACCCAUGUACUCCUUUAAUAAGUUUGAAAUA | 5.31 nM | 5.38 nM |  | 
GCACGACAUGUAGGAUAUCGAGCGCCGGGCGCUCGAGAAGGACAUGAGGAUCACCCAUGUAUUCUGAGUGACCGAGGUCGUUGC | 47.9 nM | 431 nM |  | 
GGGUGACAUGAGGAUCACCCAUGUCAGGAUAUCUAGGGCAGAUGCUGGGAGCGUUCGCAGAGAAGGGACCAGAU | 52.3 nM | 46.1 nM |  | 
GCCAGCUAUGUAGGAUAUGCGCGGCGAGCCUGUGCAGAAGGACAUGAGGAUCACCCAUGUGUUGCGGUCUGAGUACUGAUCGCC | 36.1 nM | 160 nM |  | 
CAGUACUGAGGAUAUACAUGAGGAUCACCCAUGUGUCCUAGCUAGGAUACUAGCAUUAGUAGAAGGCAGUACUG | 18 nM | 213 nM |  | 
UGUUUAUAUGAAGGAUAUACUUAACAUGAGGAUCACCCAUGUGGUGUUGUGAGUGAGUGAGUUUAGUAGAAGGUCAAUUAUUUU | 286 nM | 643 nM |  | 
UACGAUGUACAUGAGGAUCACCCAUGUCAUAUGCCCGUGACACAGGAUAUCCAGGAUAGGCCAAAGGAGAAGGGUGAUCCGCGG |  |  | 66.9 nM | 139 nM
UGGAUGGUAUGAGGAUAUGCGCGCGAAACGCGCGCAGAAGGCAUGUCAAUAGACAUGAGGAUCACCCAUGUAUUAUCUAUCCAA |  |  | 203 nM | 14.8 nM
GUAGCAUACCGAGGAUAUUCAUAUAAUAAGUAAACAUGAGGAUCACCCAUGUAGCGAAAGCCUUGGGAGAAGGCGGAAUGCUAC |  |  | 346 nM | 52 nM
UAGUUGCUAGGAUAUACUUGGGCAACUACUGAACCUAUAUAACAUGAGGAUCACCCAUGUAGAAGGAGCAUAUA | 23.1 nM | 19.1 nM |  | 
AAUAUAAAAGAGCUGGAUAAACUCACAUGAGGAUCACCCAUGUAGGAUAUCAGCACGAUAAGUGCUGAGAAGGACAACCAGCUC | 14.8 nM | 15.3 nM |  | 
UCAUUUAUCACAGGAUAUAUUAGUAUACAGUUGUUUGGCUCUUACAUAUUAAUAGAAGGGUGAAACAUGAGGAUCACCCAUGUA |  |  | 621 nM | 224 nM
UUCCUCGUUGUGAGGAUAUCGUCCUAUUUUUGUUACGAGAAGGCACAUGAGGAUCACCCAUGUUACUUGAUGUU | 19.9 nM | 71 nM |  | 
CGGACCCGAGGAUAUCGUAAACCCGACAUGAGGAUCACCCAUGUCAUCCUCACGGCGCCACGAGAAGGCGGUGUUA | 24.2 nM | 75.7 nM |  | 
UGUCGGAGCAGAGGAUAUUACAUGAGGAUCACCCAUGUAUGAACCAAUAGCUGGACACAGCAAUGUAAGAAGGCUGCUCCGACA | 11.4 nM | 133 nM |  | 
AAAUGCGUAAAGGACACAUGAGGAUCACCCAUGUUUCUGUCCAAGGAUAUGAGGUGAAUGAUCCGUCAGAAGGUGGACUUGCUU |  |  | 114 nM | 220 nM
UAUUAUGUCAGAGGAUAUAUAAAUAAAUUUAUAACAUGAGGAUCACCCAUGUACUUUAGUAUGAGGUAGAAGGUUGAUAAGAUA |  |  | 45.4 nM | 26.8 nM
ACUUGUAAGCAGAAGGCAGUCAUUAUAUUCAUCAUGUAGACAUGAGGAUCACCCAUGUAUAGUACUGAGGAUAUGCAUCGAUAG | 6.75 nM | 10.3 nM |  | 
GGAUGACAAAGUCAUCCUAAACGAACAUGAGGAUCACCCAUGUAGGAUAUGGUACUCAAAGAGUACCAGAAGGACAUGUGCCUU | 33.7 nM | 200 nM |  | 

Sequence | apparent Kd [1] | apparent Kd [2] | apparent Kd [3] | apparent Kd [4]
AGCUGUGGCAGAGGAUAUACUUCAAUAAUCCAUUGCAAAUAGCGAUGGACAUGAGGAUCACCCAUGUAGAAGGCUGUCUCAGCA | 19.9 nM | 46.2 nM |  | 
UAUGUUUUAGGAUAUUGUACUGCUGACAUGAGGAUCACCCAUGUAUGCUAACUCGGUUGUCGAGAAGGAGAAUAUG | 59.4 nM | 44.2 nM |  | 
UCAAAGCCAUUUUGGCGAGUCACAUGAGGAUCACCCAUGUAACAGGAUAUCGAUUGGCUUCCCGGCGAGAAGGGUUACUAGGGA | 10.8 nM | 15.5 nM |  | 
UUGGACGUCGUAGGAUAUGUAGGAUAUUCCUACAUGAGGAUCACCCAUGUUGACAUGGAAGAAGGACAGAAGGAAGAUGUCCAU |  |  | 776 nM | 13.9 nM
UUGGACGUCAUAGGAUAUGUAGGAUAUUCCUACAUGAGGAUCACCCAUGUUGACAUGGAAGAAGGACAGAAGGACGAUGUCCAU |  |  | 665 nM | 10.7 nM
CCGGCUAAAGGAUAUGUGUGUAGCAACAUGAGGAUCACCCAUGUGAUGUCCUAGGUUAGCACAGAAGGUUACUAUU | 35.6 nM | 34.1 nM |  | 
GGUUGGCGAGGAUAUACAUGAGGAUCACCCAUGUGGUCCUGUGGCUGAAAAAACCUUUGUAGAAGGCGCGGGUC | 197 nM | 262 nM |  | 
GAUCGAGAACUCACGGCGUUGCACAUGAGGAUCACCCAUGUGCAGGAUAUGGCCGCCGUCGGAGGCCAGAAGGGCACAGUAGGU | 10.2 nM | 20 nM |  | 
CCACUGUCAGGAUAUCGUGCAUAAGCGAUUACAUUUAUGUGCGAGAAGGGACAUGAGGAUCACCCAUGUAAUCG | 528 nM | 368 nM |  | 
GCGACGAUCGAGAAGGCCACUACAUGAGGAUCACCCAUGUCGUGGUGUAUUGGAGGAUAUCGAUCAGCGUCUUAUGAGGACAUG | 5.13 nM | 7.68 nM |  | 
GCUGUCGCAUGAGGAUAUGGUCAGCUUUGCUGACCAGAAGGCAUGUCAAUAGACAUGAGGAUCACCCAUGUGGUUAGGGCGGCU |  |  | 1030 nM | 93.5 nM
GGAUCCAUCACAGGAUAUGCUGGACUUUGUCCAGCAGAAGGGUGAAACAUGAGGAUCACCCAUGUAUGGAUCCAUAUAUUUAAU |  |  | 327 nM | 393 nM
GAUCCUUCUGUUAGGAUAUGCUUUGGGCUUCCGCAGCAGAAGGAACAUGAGGAUCACCCAUGUCCGAUGCCGUC | 80.5 nM | 98 nM |  | 
UGUAUGGACAGAGGAUAUACGGAUAGGAUCUACUAUCAAACAAGUCCUACAUGAGGAUCACCCAUGUAGAAGGCUGUCCAUACU | 16.4 nM | 22.7 nM |  | 
GUGCGGUAGGAGAAGGACGGCGGGUUCUUUUCAUACAUGAGGAUCACCCAUGUAGGAUAUCCUACCUCACGCGGCCUACUACAG | 8.61 nM | 13.5 nM |  | 
AUGCUAUACGAAGGAUAUGGUUACAUGAGGAUCACCCAUGUAAUUUUUGUGAUCUUGUUUAAGUUCCAGAAGGUCGUAUAGCUA | 42.2 nM | 156 nM |  | 
AUAAAGCGUGCUACGCAAAAUAACGCAGAAGGCCAACAUGAGGAUCACCCAUGUAAAAGAAAGAUGGAGGAUAUGCGGUUUGGC |  |  | 46.6 nM | 5.74 nM
AUGGUUGUCGAGGAUAUGCACCGGCUCGCUGACGCAGAAGGCGACACAUGAGGAUCACCCAUGUCGGUUCGCGU | 22.4 nM | 51.4 nM |  | 
CACACCGUAGGAGGAUAUCCCUGGACAUGAGGAUCACCCAUGUUUAGCCCGUCCUCAUGUUAGUCGGAGAAGGCCUAGUGGUCG | 36.7 nM | 37.6 nM |  | 
UCGAUAAGGAGAGGAUAUGGACAUGAGGAUCACCCAUGUACAUGGGAAUAUAUACUGAAUUUUUACUAGAAGGCUUACAUAUUU | 16.7 nM | 13.6 nM |  | 
GGUCCAUCUGUUAGGAUAUGCUUUGGGCUUCCGCAGUAGAAGGAACAUGAGGAUCACCCAUGUCCGAUGCCGUC | 25.1 nM | 30.3 nM |  | 
UGUGCGUCAGGAUAUUCUAUUUAUUACAUGAGGAUCACCCAUGUGAAUGUACAAGGGUGUGAAGAAGGGACUUGUC | 686 nM | 526 nM |  | 
AGGGAGUAAGGAUAUCGGAAAGGACACGAAAGUGACAAAGACGAGAAGGUACAUGAGGAUCACCCAUGUAAAAA | 21.3 nM | 20.1 nM |  | 
CGGGUGGUCCUCCGGGAUUGGACACAGGAUAUCCGCGAGAACAUGAGGAUCACCCAUGUACAUGAGGAGAAGGGUGGACGAAGA |  |  | 56.1 nM | 11.2 nM
AGAAAACAUGAGGAUCACCCAUGUGAGGAUAUCGAUGUCCAGGGCCUGGUGCGGGACUCGAGAAGGCACUGGGA | 59.9 nM | 86.9 nM |  | 
CUUCUGUAAGGAUAUUGCGAUAAGCAUGACAUCGCCGGUCGCAAGAAGGUACAUGAGGAUCACCCAUGUGCGGU | 161 nM | 152 nM |  | 
CCUGCACAUGAGGAUCACCCAUGUUAGGAUAUCUCGCCGCCUAAACGAAUGGUGGCCCAGAGAAGGAACAGGGC | 28.6 nM | 41.3 nM |  | 
